IC50 and Activity data for 46 compounds are collected here from ChEMBL document CHEMBL4265954, “Discovery of potent liver-selective stearoyl-CoA desaturase-1 (SCD1) inhibitors, thiazole-4-acetic acid derivatives, for the treatment of diabetes, hepatic steatosis, and obesity” (Eur J Med Chem, 2018).

In one data set the target is T1, Stearoyl-CoA desaturase (Homo sapiens, UniProt O00767).
T1 sequence (O00767 whole entry): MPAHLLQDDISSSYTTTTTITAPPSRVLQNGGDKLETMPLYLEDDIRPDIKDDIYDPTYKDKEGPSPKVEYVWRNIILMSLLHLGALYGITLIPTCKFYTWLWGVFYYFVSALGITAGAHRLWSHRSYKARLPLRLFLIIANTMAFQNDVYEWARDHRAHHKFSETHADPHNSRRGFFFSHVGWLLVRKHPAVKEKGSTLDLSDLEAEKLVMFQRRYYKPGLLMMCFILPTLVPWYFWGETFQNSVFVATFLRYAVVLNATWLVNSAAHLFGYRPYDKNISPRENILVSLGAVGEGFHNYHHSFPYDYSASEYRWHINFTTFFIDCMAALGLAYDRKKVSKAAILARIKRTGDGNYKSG
The data set is described as follows: Inhibition of recombinant human SCD1 expressed in baculovirus expression system assessed as reduction in [3H]H2O production using stearoyl [9,10-3H]CoA as substrate in presence of NADH incubated for 30 mins by scintillation counting method. Put shortly: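 Desaturation of [9,10-3H]stearoyl-CoA measured as released [3H]H2O. Water was separated from charcoal-adsorbed substrate by filtration and counted by scintillation. Remaining activity = (compound − background)/(control − background). DMSO wells served as control and pre-stopped wells as background. IC50 was interpolated from the two points bracketing 50%.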

Data set [1] relates to Mus musculus. The data set is described as follows: Ex vivo inhibition of SCD1 in C57BL/6J mouse liver assessed as residual activity at 1 mg/kg, po treated for 6 hrs followed by incubation with [14C]stearoyl-CoA substrate for 10 mins by TLC assay relative to control. Format: functional. Put shortly: (§1)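 Male 6-week-old C57BL/6J mice dosed orally as a suspension in 0.5% methylcellulose. Liver or eyelid was taken 6 or 24 h later and homogenized in 100 mM Tris-HCl pH 7.4 with 0.25 M sucrose. S9 was obtained at 10,000 × g, 4 °C. S9 was incubated with [14C]stearoyl-CoA, NADH, MgCl2 and cytochrome b5 at room temperature, 10 min for liver and 30 min for eyelid. Lipids were saponified and run on AgNO3 TLC to quantify stearate and oleate. Result is % of vehicle control.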

In data set [2] the test system is Mus musculus. The data set is described as follows: Ex vivo inhibition of SCD1 in C57BL/6J mouse eyelid assessed as residual activity at 1 mg/kg, po treated for 6 hrs followed by incubation with [14C]stearoyl-CoA substrate for 30 mins by TLC assay relative to control. Format: organism-based. In outline:
as §1

For data set [3], the system named is Mus musculus. The data set is described as follows: Ex vivo inhibition of SCD1 in C57BL/6J mouse liver assessed as residual activity at 10 mg/kg, po treated for 24 hrs followed by incubation with [14C]stearoyl-CoA substrate for 10 mins by TLC assay relative to control. Format: functional. Put shortly: as §1
The test system of data set [4] is Mus musculus. The data set can be described thus: Ex vivo inhibition of SCD1 in C57BL/6J mouse eyelid assessed as residual activity at 100 mg/kg, po treated for 24 hrs followed by incubation with [14C]stearoyl-CoA substrate for 30 mins by TLC assay relative to control. It is filed as organism-based. In outline: as §1

By IC50 is commonly meant the concentration at which inhibition is half-maximal.

In the case of `O=C(O)Cc1csc(NC(=O)c2ccc(CNc3ccccc3C(F)(F)F)s2)n1`, the IC50 on Stearoyl-CoA desaturase is 9 nM. Also, the Activity in the data set with Mus musculus [1] is recorded as 51%; in the data set on Mus musculus [2], 124%.

Turning to `Cc1csc(NC(=O)c2ccc(CNc3ccccc3C(F)(F)F)s2)n1`, at Stearoyl-CoA desaturase, the IC50 was determined as 9.7 nM.

Regarding `CC(C)CCc1ccccc1NCc1ccc(C(=O)Nc2nc(CC(=O)O)cs2)s1`, the IC50 on Stearoyl-CoA desaturase came out at 6.7 nM. Moreover, the Activity came out at 19% with Mus musculus [1], 160% with Mus musculus [2], 34% with Mus musculus [3] and 84% in the data set with Mus musculus [4].

As for `CCCCc1ccccc1NCc1ccc(C(=O)Nc2nc(CC(=O)O)cs2)cc1`, the IC50 on Stearoyl-CoA desaturase is 5.5 nM. For the same compound, the Activity turned out to be 76% in the data set with Mus musculus [1] and 74% with Mus musculus [2].

`O=C(Nc1nc(CO)c(C(=O)O)s1)c1ccc(CNc2ccccc2C(F)(F)F)cc1`: the IC50 at Stearoyl-CoA desaturase is 22 nM.

For the compound `O=C(O)Cc1csc(NC(=O)c2ccc(CNc3ccccc3Cc3ccccc3)cc2)n1`, the half-maximal inhibitory concentration (IC50) on Stearoyl-CoA desaturase was 5.5 nM. The Activity in the data set with Mus musculus [1] worked out at 18%; with Mus musculus [2] it was 76%; in the data set with Mus musculus [3], 53%; with Mus musculus [4], 100%.

Consider `CCCc1ccccc1NCc1ccc(C(=O)Nc2nc(C)cs2)cc1`, for which the IC50 at Stearoyl-CoA desaturase is 8.9 nM.

For the compound `Cc1csc(NC(=O)c2ccc(CNc3ccccc3)cc2)n1`, the IC50 at Stearoyl-CoA desaturase worked out at 95 nM.

With `Cc1csc(NC(=O)c2ccc(CNc3ccc(Cl)cc3)cc2)n1`, the IC50 at Stearoyl-CoA desaturase was 760 nM.

As for `CCCCCCc1ccccc1NCc1ccc(C(=O)Nc2nc(CC(=O)O)cs2)s1`, the IC50 at Stearoyl-CoA desaturase is 4.8 nM. Also, the Activity with Mus musculus [1] turned out to be 12%; in the data set on Mus musculus [2] it was 88%; in the data set on Mus musculus [3] it was 13%; in the data set with Mus musculus [4] it was 52%.

For the compound `Cc1csc(NC(=O)c2ccc(CNc3ccccc3C(F)(F)F)cc2)n1`, the IC50 at Stearoyl-CoA desaturase turned out to be 4.1 nM.

In the case of `O=C(O)CCc1cnc(NC(=O)c2ccc(CNc3ccccc3C(F)(F)F)cc2)s1`, at Stearoyl-CoA desaturase, the IC50 came out at 570 nM.

In the case of `O=C(O)Cc1csc(NC(=O)c2ccc(CNc3ccccc3C(F)(F)F)cc2)n1`, the IC50 on Stearoyl-CoA desaturase was 5.1 nM. In addition, the Activity in the data set with Mus musculus [1] is recorded as 98%; in the data set on Mus musculus [2], 107%.

Take `O=C(Nc1nc(CCO)cs1)c1ccc(CNc2ccccc2C(F)(F)F)cc1`: the IC50 on Stearoyl-CoA desaturase is 4.2 nM. Also, the figures for the Activity in the data set on Mus musculus [1] and in the data set with Mus musculus [2] were 33% and 136%, respectively.

As for `O=C(O)CCc1csc(NC(=O)c2ccc(CNc3ccccc3C(F)(F)F)cc2)n1`, the IC50 on Stearoyl-CoA desaturase is 6.3 nM.

With `CCCCCCc1ccccc1NCc1ccc(C(=O)Nc2nc(CC(=O)O)cs2)cc1`, the IC50 at Stearoyl-CoA desaturase worked out at 3 nM. The Activity turned out to be 31% with Mus musculus [1] and 119% in the data set on Mus musculus [2].

Regarding `O=C(Nc1ncc(CCO)s1)c1ccc(CNc2ccccc2C(F)(F)F)cc1`, the IC50 at Stearoyl-CoA desaturase worked out at 3.8 nM.

Regarding `Cc1ccccc1NCc1ccc(C(=O)Nc2nc(C(=O)O)cs2)cc1`, the IC50 on Stearoyl-CoA desaturase is more than 10000 nM.

On to `O=C(Nc1ncc(CCCO)s1)c1ccc(CNc2ccccc2C(F)(F)F)cc1`, for which, on Stearoyl-CoA desaturase, the IC50 was 260 nM.

As for `CCCCCCCCc1ccccc1NCc1ccc(C(=O)Nc2nc(CC(=O)O)cs2)cc1`, the IC50 at Stearoyl-CoA desaturase came out at 4.5 nM. For the same compound, the Activity with Mus musculus [1] worked out at 15%; with Mus musculus [2], 127%; in the data set with Mus musculus [3] it was 74%; with Mus musculus [4] it was 71%.

Consider `O=C(Nc1ncc(CO)s1)c1ccc(CNc2ccccc2C(F)(F)F)cc1`, for which the IC50 on Stearoyl-CoA desaturase stood at 2.8 nM.

Turning to `O=C(O)Cc1csc(NC(=O)c2ccc(CNc3ccccc3Cl)cc2)n1`, on Stearoyl-CoA desaturase, the IC50 was 13 nM. The results for the Activity in the data set with Mus musculus [1] and with Mus musculus [2] were 72% and 132%, respectively.

`Cc1csc(NC(=O)c2ccc(CNc3ccccc3Cl)cc2)n1`: on Stearoyl-CoA desaturase, the half-inhibitory concentration (IC50) came out at 9.2 nM.

For `CCCCCCCCc1ccccc1NCc1ccc(C(=O)Nc2nc(CC(=O)O)cs2)s1`, the IC50 on Stearoyl-CoA desaturase was 17 nM. Moreover, the Activity with Mus musculus [1] is recorded as 7%; with Mus musculus [2] it was 77%; in the data set on Mus musculus [3] it was 11%; in the data set with Mus musculus [4], 8%.

For `O=C(O)Cc1csc(NC(=O)c2ccc(CNc3ccccc3Cc3ccccc3)s2)n1`, the IC50 at Stearoyl-CoA desaturase was 7.5 nM. For the same compound, the Activity in the data set on Mus musculus [1] turned out to be 22%; in the data set with Mus musculus [2], 128%; with Mus musculus [3] it was 20%; with Mus musculus [4] it was 76%.

As to `O=C(Nc1nc(CCO)cs1)c1ccc(CNc2ccccc2Cl)cc1`, at Stearoyl-CoA desaturase, the IC50 was 6.4 nM. The Activity turned out to be 29% in the data set on Mus musculus [1], 74% in the data set with Mus musculus [2], 66% in the data set on Mus musculus [3] and 35% in the data set on Mus musculus [4].

As for `Cc1csc(NC(=O)c2ccc(CNc3cccc(Cl)c3)cc2)n1`, on Stearoyl-CoA desaturase, the IC50 was 18 nM.

As for `O=C(Nc1nc(CCO)cs1)c1ccc(CNc2ccccc2C(F)(F)F)s1`, the IC50 on Stearoyl-CoA desaturase turned out to be 3.9 nM. The Activity stood at 10% in the data set on Mus musculus [1], 171% in the data set on Mus musculus [2], 27% with Mus musculus [3] and 8% in the data set on Mus musculus [4].

As to `CC(C)CCc1ccccc1NCc1ccc(C(=O)Nc2nc(CCO)cs2)cc1`, the IC50 at Stearoyl-CoA desaturase came out at 5.3 nM. Moreover, the Activity turned out to be 26% in the data set with Mus musculus [1] and 63% with Mus musculus [2].

With `O=C(Nc1nc(CO)cs1)c1ccc(CNc2ccccc2C(F)(F)F)s1`, at Stearoyl-CoA desaturase, the IC50 stood at 5.1 nM. The values for the Activity in the data set on Mus musculus [1] and in the data set with Mus musculus [2] were 9% and 33%, respectively.

In the case of `CCCCc1ccccc1NCc1ccc(C(=O)Nc2nc(CCO)cs2)cc1`, on Stearoyl-CoA desaturase, the IC50 is 3 nM. Also, the Activity stood at 61% in the data set with Mus musculus [1] and 94% in the data set with Mus musculus [2].

On to `Cc1csc(NC(=O)N2CCC(CNc3ccccc3C(F)(F)F)CC2)n1`, for which the IC50 at Stearoyl-CoA desaturase was 30 nM.

`O=C(O)CCCc1csc(NC(=O)c2ccc(CNc3ccccc3C(F)(F)F)cc2)n1`: the IC50 at Stearoyl-CoA desaturase came out at 2700 nM.

As to `Cc1csc(NC(=O)c2ccc(CNc3ccccc3C)cn2)n1`, the IC50 on Stearoyl-CoA desaturase came out at 46 nM.

In the case of `O=C(O)Cc1cnc(NC(=O)c2ccc(CNc3ccccc3C(F)(F)F)cc2)s1`, the IC50 on Stearoyl-CoA desaturase turned out to be 58 nM.

As to `Cc1csc(NC(=O)c2ccc(CNc3ccccc3C(=O)O)cc2)n1`, at Stearoyl-CoA desaturase, the IC50 came out at 3600 nM.

Consider `Cc1ccccc1NCc1ccc(C(=O)Nc2nc(CC(=O)O)cs2)cc1`, for which the IC50 on Stearoyl-CoA desaturase turned out to be 14 nM.

On to `O=C(Nc1nc(CCCO)c(CCO)s1)c1ccc(CNc2ccccc2C(F)(F)F)cc1`, for which, at Stearoyl-CoA desaturase, the IC50 amounted to 31 nM.

For `CC(C)CCc1ccccc1NCc1ccc(C(=O)Nc2nc(CC(=O)O)cs2)cc1`, at Stearoyl-CoA desaturase, the IC50 stood at 4.8 nM. Further, the Activity with Mus musculus [1] came out at 19%; in the data set with Mus musculus [2], 68%.

For the compound `O=C(O)Cc1csc(NC(=O)c2ccc(CNc3ccccc3-c3ccccc3)cc2)n1`, the IC50 at Stearoyl-CoA desaturase was determined as 8.7 nM. The Activity in the data set on Mus musculus [1] was 74%; in the data set on Mus musculus [2], 187%.

Take `Cc1csc(NC(=O)c2ccc(CNc3ccccc3C)nc2)n1`: the IC50 at Stearoyl-CoA desaturase worked out at 310 nM.

Regarding `CCCCc1ccccc1NCc1ccc(C(=O)Nc2nc(CO)cs2)cc1`, the IC50 on Stearoyl-CoA desaturase was 3.2 nM. Besides, the figures for the Activity in the data set with Mus musculus [1] and with Mus musculus [2] were 10% and 29%, respectively.

On to `O=C(Nc1nc(CO)cs1)c1ccc(CNc2ccccc2Cl)cc1`, for which the IC50 at Stearoyl-CoA desaturase was 4.3 nM. The Activity in the data set with Mus musculus [1] is recorded as 12%; in the data set with Mus musculus [2] it was 37%.

In the case of `O=C(Nc1nc(CCCO)cs1)c1ccc(CNc2ccccc2C(F)(F)F)cc1`, the IC50 at Stearoyl-CoA desaturase was found to be 5.2 nM. Besides, the Activity was 64% with Mus musculus [1] and 75% with Mus musculus [2].

Consider `Cc1csc(NC(=O)c2ccc(COc3ccccc3Cl)cc2)n1`, for which, on Stearoyl-CoA desaturase, the IC50 was determined as 150 nM.

`O=C(Nc1ncc(C(=O)O)s1)c1ccc(CNc2ccccc2C(F)(F)F)cc1`: the IC50 on Stearoyl-CoA desaturase amounted to 8.1 nM.
